Series [1] concerns Quadruplex DNA. Put plainly: Binding affinity to telomeric Htg24 G-quadruplex DNA (unknown origin) at 5 uM at pH 7.4 by UV-spectrophotometric titration analysis. Type of series: nucleic-acid assay. The method, boiled down: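 UV-vis titration of ligand (5 μM) with Htg24 (0–15 μM) in 10 mM Tris-HCl pH 7.4 containing 60 mM KCl, added until saturation.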
Series [2] relates to Quadruplex DNA. Description: Binding affinity to wild type telomeric Htg24 G-quadruplex DNA (unknown origin) assessed as antiparallel structure at 5 uM under pH condition 7.4 with 60 mM K+ ion by CD spectra analysis. Type of series: nucleic-acid assay. The method, boiled down: (§1)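 CD spectra recorded on G4-DNA and ligand, each at 5 μM, in 10 mM Tris-HCl, pH 7.4, with 60 mM KCl. Scan range 220–340 nm in a 1 mm quartz cuvette, 1 nm bandwidth and step, 0.5 s/point. Each spectrum is the average of three scans.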

The test system of series [3] is Quadruplex DNA [UNDEFINED MUTATION]. Description: Effect on confirmation of telomeric Htg24 G-quadruplex DNA T19G mutant (unknown origin) assessed as hybrid topology at 5 uM at pH 7.4 by circular dichroism analysis. Type of series: nucleic-acid assay. As to conditions: Homo sapiens. The essentials: as §1
(In general: CD spectra are sensitive to the conformation of chiral molecules.)

The test system is the same in series [4]. Put plainly: Binding affinity to telomeric Htg24 G-quadruplex DNA G3T mutant (unknown origin) assessed as negative fluorescence signal at 5 uM under pH condition 7.4 by fluorescence titration analysis. Type of series: nucleic-acid assay. The following applies: Homo sapiens. The method, boiled down:
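Ligand held at 5 μM and mixed with each Htg24 point mutant in Tris-HCl buffer containing 60 mM KCl, pH 7.4. Fluorescence was read, and the signal change was computed as (F mutant − F wild type)/F wild type.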

Series [5] shares this test system. Put plainly: Binding affinity to telomeric Htg24 G-quadruplex DNA G17A mutant (unknown origin) assessed as negative fluorescence signal at 5 uM under pH condition 7.4 by fluorescence titration analysis. Type of series: nucleic-acid assay. The following applies: Homo sapiens. The method, boiled down:
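Ligand 5 μM mixed with wild-type or point-mutant Htg24 in Tris-HCl buffer with 60 mM KCl; signal change calculated as (F mutant − F wild type)/F wild type.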

Series [6] in a line: Water solubility of compound at 25 degreeC. Type of series: physicochemical. The method, boiled down: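 Solubility in water measured at 25 °C.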

SMILES strings stand for the structures. Active and inactive are the calls of the source. No cut-off for these calls is given here.

Take `CN(C)c1ccc(/C=C/c2cc(/C=C3\Sc4ccccc4N3CCCN3CCOCC3)c3ccccc3[n+]2C)cc1.[I-]`: the outcome in series [1], in series [2], in series [3], in series [4] and in series [5] was Active. Besides, the concentration in solution in series [6] (solubility) came to 122 µM.

One may read the solubility as how much of the substance goes into solution per volume. The low end stands for a poorly soluble substance, the high end for a readily soluble substance.
